# Entries after “also recorded” stand apart in the source; their conditions may differ.
# Assays:
# Assay type in all cases: cell-based, human
# [1] = system: MYC Ser^62; experiment: pMYC Ser62 immunoblot in MIA PaCa-2 cells; conditions: 30 min
# Summary of the method: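 MIA PaCa-2 cells were exposed to CDK9 inhibitors for 30 min. Lysates were cleared at 18,000 x g, 15 min, 4 °C, and protein was quantified by Bradford. pMYC Ser62 and total MYC were immunoblotted.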
# [2] = system: MYC mRNA; experiment: MYC mRNA by qPCR; conditions: MIA PaCa-2 cells
# Summary of the method: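 MIA PaCa-2 cells were compound-treated (6 h where stated). MYC mRNA was measured by qPCR, normalized to GAPDH or BACT mRNA, and analysed by the ddCT method.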
# [3] = system: EGFP-MYC; experiment: GPS-MYC degradation screen; conditions: 6 hours; for effect on EGFP-MYC stability in the GPS-MYC screen: 20 μM
# Summary of the method: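 MIA PaCa-2 cells were lentivirally transduced with DsRed-IRES-EGFP-MYC and selected with 2 μg/ml puromycin. Frozen stocks were thawed, grown 2 days, then plated at 20,000 cells/well in 384-well plates. Next day, compound was given in DMEM/2% FBS for 6 h. Controls were DMSO, cycloheximide (final 7.5 μg/ml) and MG132 (final 3.75 μM). Cells were detached with Accumax (20 min, 37 °C) and read by plate flow cytometer for EGFP/DsRed. Values were normalized to control wells; run in duplicate.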
# [4] = system: CDK9; experiment: pPol II; conditions: MIA PaCa-2 cells, 6 hours
# Summary of the method: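 After 6 h compound exposure, MIA PaCa-2 lysates were made in 1% Triton buffer, pH 7.4, with protease and phosphatase inhibitors, cleared at 18,000 x g, 15 min, 4 °C, and quantified by Bradford. pPol II and MCL-1 were immunoblotted as CDK9 signaling read-outs.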
# [5] = system: MYC; experiment: MYC protein levels by immunoblot in MIA PaCa-2 cells; conditions: 6 hours
# [6] = system: CDK8/19; experiment: pSTAT1; conditions: MIA PaCa-2 cells
# Summary of the method: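 CDK8/19 inhibition in compound-treated MIA PaCa-2 cells was read as pSTAT1 by immunoblot. Lysis was in 1% Triton buffer (25 mM Tris pH 7.4) with protease and phosphatase inhibitors; clarification was at 18,000 x g, 15 min, 4 °C. Blots are representative of at least three independent experiments.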
Compound,effect on EGFP-MYC stability in the GPS-MYC screen [3],endogenous MYC protein levels [5],other results
CC(C)(C)c1cnc(CSc2cnc(NC(=O)C3CCN(CC(=O)NCCOCCOCCOCCNc4cccc5c4C(=O)N(C4CCC(=O)NC4=O)C5=O)CC3)s2)o1 (stereo not shown) [THAL-SNS-032],,,MYC phosphorylation at Ser^62 [1]: decreased MYC phosphorylation at Ser^62
COC(=O)Nc1nc2ccc(Oc3ccc(NC(=O)Nc4ccccc4)cc3)cc2[nH]1 [UNC10112731],increased EGFP-MYC without affecting DsRed,,"MYC mRNA levels [2]: not due to increased transcription; EGFP-MYC and endogenous MYC levels in GPS-MYC cells ([3]; secondary validation, flow cytometry and immunoblot): dose-dependent increase in EGFP-MYC and endogenous MYC levels"
O=C(Nc1n[nH]c2nc(-c3ccco3)c(Br)cc12)C1CC1 [UNC10112671],stabilized MYC,,
CN(C)CCOc1ccc(-c2nc(-c3ccncc3)c(-c3ccc4c(c3)CC/C4=N\O)[nH]2)cc1.Cl.O [UNC10112687],destabilized MYC,,
CN1CCN(C(=O)c2ccc3cc(CCNc4ncnc5ccc(C#N)cc45)ccc3c2)CC1 [Senexin B],,but not MYC protein levels,MCL-1 protein levels [4]: absence of a reduction in MCL-1; pSTAT1 (phosphorylation of STAT1 at S727) [6]: reduction in pSTAT1
COc1cc(N2CCN(C)CC2)ccc1Nc1nccc(-c2cn(C)c3cnccc23)n1 [AZ191],,failed to cause a dose-dependent loss of endogenous MYC protein,
CCOc1cc(N2CCC(O)CC2)ccc1Nc1ncc2c(n1)N(C)c1ccccc1C(=O)N2C [XMD8–92],,,phosphorylation of RNA polymerase II (pPol II) at S2 [4]: did not reduce phosphorylation of the CDK9 substrate Pol II
S=C(NCc1ccc2c(c1)OCO2)N1CCN(c2ncnc3c2oc2ccccc23)CC1 [amuvatinib],,did not increase endogenous MYC in a dose-dependent manner; also recorded: failed to cause a dose-dependent loss of endogenous MYC protein,
COc1ncc2cc(C(=O)Nc3cc(C(=O)NCc4cccc(Cl)c4)ccc3Cl)c(=O)[nH]c2n1 [TC-S 7004],,failed to cause a dose-dependent loss of endogenous MYC protein,
